Reference: PMC4834983 (Journal of medicinal chemistry, 2015)

Legend:
[1] = tested on: SF295 cells; experiment: CyQuant cell proliferation assay; format: cell-based; details: Homo sapiens, SF-295, 72 h, read-out: IC50 cell proliferation SF295
How it was run: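 CyQuant DNA-dye proliferation assay on cultured cells after 72 h exposure to test compound. Viability expressed relative to DMSO-treated control cells.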

[2] = tested on: pYStat3; experiment: Immunoblotting of pStat3 in treated U251MG cells; format: cell-based, human; details: 5 μM, glioma cells, immunoblotting
How it was run: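 Whole-cell lysates from U251MG cells given test compound at 5 μM for 0–24 h, or at 0–5 μM for 2 h. Immunoblotted for pY705Stat3 and total Stat3, with GAPDH as loading reference.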

[3] = tested on: G10 cells; experiment: Growth of glioma patient-derived xenograft cells in vitro; format: cell-based; details: Homo sapiens, read-out: inhibitory activity against growth of G10 cells
[4] = tested on: NIH3T3 cells; experiment: Colony survival assay; format: cell-based, mouse; details: 2.5 μM or less
How it was run: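 Cells seeded as single cells at 250 per well and treated once the next day with test compound (0–5 μM) for 72 h. Grown until large colonies were visible: 1 week for NIH3T3, 2 weeks for U251MG. Colonies stained with crystal violet for 4 h and counted.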

[5] = tested on: U251MG cells; experiment: BrdU incorporation assay; format: cell-based, human; details: 5 μM, at 24 h
How it was run: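 U251MG cells on glass coverslips exposed to DMSO or 5 μM test compound for 3–24 h. BrdU (10 micromolar) added for the final 2 h. Fixed in 4% paraformaldehyde for 10 min, stained with anti-BrdU antibody and counterstained with DAPI. Imaged by fluorescence microscopy, and cells counted.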

[6] = tested on: U251MG cells; experiment: Cell cycle distribution analysis; format: cell-based, human; details: 15 h treatment
How it was run: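 U251MG cells synchronised by double thymidine block (2 mM) and released for 9 h, then given DMSO or 8 μM test compound for 15 h. Fixed overnight at −20 °C in 70% ethanol/3% FBS in PBS. Stained in PI/RNase buffer for 15 min at room temperature, then DNA content measured by flow cytometry.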

[7] = tested on: pStat1; experiment: Immunoblotting, EGF-stimulated NIH3T3/hEGFR fibroblasts; format: cell-based, mouse; details: 5 μM pre-treatment
How it was run: (§1)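 NIH3T3/hEGFR fibroblasts pretreated with or without 5 μM test compound for 3 h, then stimulated with 1 μg/ml EGF for 12 min. Whole-cell lysates, equal total protein, immunoblotted for pStat1/Stat1, pStat5/Stat5 and pErk1/2/Erk1/2.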

[8] = tested on: pStat5; experiment: as above; format: cell-based, mouse; details: 5 μM pre-treatment
How it was run: as §1

[9] = tested on: pErk1/2MAPK; experiment: as above; format: cell-based, mouse; details: 5 μM pre-treatment
How it was run: as §1

[10] = tested on: pErk1/2MAPK; experiment: Immunoblotting, U251MG glioma cells; format: cell-based, human; details: 5 μM
How it was run: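 U251MG cells given 5 μM test compound for 0–24 h. Whole-cell lysates of equal total protein immunoblotted for pErk1/2, Erk1/2, pS-Akt, Akt, pJAK2, JAK2, SOCS3 and PTP1B, with β-actin or GAPDH as loading reference.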

[11] = tested on: NIH3T3/v-Src fibroblasts; experiment: Trypan blue exclusion viable cell counting; format: cell-based, mouse; details: 1 and 2.5 μM
How it was run: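 Cells in culture treated once with increasing concentrations of test compound for 0–96 h. Harvested every 24 h, and viable cells counted by trypan blue exclusion under phase-contrast microscopy.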

## C/C=C(\C)C(=O)OCC1=C2/C(=C\[C@@]3(C)CC[C@](O)(O3)[C@H](C)C[C@@H]2O)OC1=O [Compound 22]
[1]
  IC50: 7.4 to 18.3 µM
[2]
  effect on pStat3 in treated tumor cells: strongly inhibited
[3]
  inhibition at 5 µM: 45 to 60%
[4]
  effects on NIH3T3 colony numbers: moderate or none
[5]
  cell proliferation measured by BrdU incorporation: significantly impaired
[6]
  cell cycle distribution: induced G2/M accumulation
[7]
  effect on EGF-stimulated pStat1 levels: no effect
[8]
  effect on EGF-stimulated pStat5 levels: no effect
[9]
  effect on EGF-stimulated pErk1/2MAPK levels: no effect
[10]
  effect on pErk1/2MAPK levels: no effects
[11]
  growth of NIH3T3/v-Src over normal NIH3T3 fibroblasts: preferential inhibition of growth
